Published values pooled from the literature.
Protocols differ between the studies behind these lines.
Target: Serine/threonine-protein kinase 33 (STK33, Homo sapiens, UniProt Q9BYT3)

Compound	assay	conditions	measurement	result
Cn1cc(-c2cc(F)cc(N3CCn4c(cc5c4CCCC5)C3=O)c2CO)cc(Nc2ccc(N3CCN(C4COC4)CC3)cn2)c1=O	enzyme activity, inhibitor	0.1 µM	inhibition	-5%
CC(C)(C)c1nc(-c2cccc(NS(=O)(=O)c3c(F)cccc3F)c2F)c(-c2ccnc(N)n2)s1	enzyme activity, inhibitor, radiometric	1 µM	remaining activity	76%
Cn1cncc1[C@](O)(COc1ccc(C#N)cc1-c1ccc(OC(F)(F)F)cc1)c1ccc(C#N)cc1	cell-free assay, competition with immobilised ligand	1 µM	remaining binding	74%
CCOC(=O)c1c(C)[nH]c(/C=C2\C(=O)Nc3ccccc32)c1C	enzyme activity, inhibitor, radiometric	0.5 µM	remaining activity	83.7%
COc1cc(Nc2ncc(F)c(Nc3ccc4c(n3)NC(=O)C(C)(C)O4)n2)cc(OC)c1OC	binding	10 µM	inhibition	85%
COc1ncccc1-c1cnn2ccc(N3CCN(C(=O)OC(C)C)CC3)nc12	binding, competition with immobilised ligand	1 µM	remaining binding	100%
Nc1ccc2ncnc(NCCc3ccc(Oc4ccccc4)cc3)c2c1	enzyme activity, inhibitor, radiometric	0.5 µM	remaining activity	101%
CC(C)(C)c1nc2c(s1)c1nc(N)ncc1c1ccc(NS(=O)(=O)c3c(F)cccc3F)c(F)c12	enzyme activity, inhibitor, radiometric	1 µM	remaining activity	82%
Cn1cc(-c2cccc(N3CCc4c(sc5c4CC(C)(C)C5)C3=O)c2CO)cc(Nc2ccncn2)c1=O	enzyme activity, inhibitor	1 µM	inhibition	2%
Cc1nn(C)cc1-c1nc2c(N3CCN(Cc4ccc(Cl)cc4)CC3)c(Cl)cnc2[nH]1	binding, competition with immobilised ligand	1 µM	remaining binding	100%
N#CC1(c2ccccn2)CCN(Cc2cc(C(=O)O)c(=O)n3ccccc23)CC1	cell-free assay, competition with immobilised ligand	1 µM	remaining binding	56%
Nc1ncc(-c2nc(N3CCOCC3)nc(N3CCOCC3)n2)c(C(F)F)n1	binding, competition with immobilised ligand	10 µM	remaining binding	94%
